Data published in ChEMBL document CHEMBL4359902, “Development of novel chromeno[4,3-c]pyrazol-4(2H)-one derivates bearing sulfonylpiperazine as antitumor inhibitors targeting PI3Kα” (Eur J Med Chem, 2019).

How the values were obtained:
HCT-116 [1] = test: Induction of apoptosis in human HCT116 cells assessed as early apoptotic cells at 0.25 uM measured after 24 hrs by annexin-v-FITC/propidium iodide staining based FACScan flow cytometry analysis (reference value: 10.0 %); assay type: functional
HCT-116 [2] = test: Antiproliferative activity against human HCT116 cells assessed as reduction in cell viability after 48 hrs by MTT assay; assay type: functional, cell-based; conditions: HCT-116, 48 h
HCT-116 [3] = test: Induction of apoptosis in human HCT116 cells assessed as early apoptotic cells at 0.5 uM measured after 24 hrs by annexin-v-FITC/propidium iodide staining based FACScan flow cytometry analysis (reference value: 10.0 %); assay type: functional
HCT-116 [4] = test: Cell cycle arrest in human HCT116 cells assessed as accumulation at S phase at 1 uM measured after 24 hrs by propidium iodide staining based flow cytometry analysis (reference value: 50.12 %); assay type: functional
HCT-116 [5] = test: Induction of apoptosis in human HCT116 cells assessed as necrotic cells at 1 uM measured after 24 hrs by annexin-v-FITC/propidium iodide staining based FACScan flow cytometry analysis (reference value: 1.87 %); assay type: functional
HCT-116 [6] = test: Induction of apoptosis in human HCT116 cells assessed as necrotic cells at 0.25 uM measured after 24 hrs by annexin-v-FITC/propidium iodide staining based FACScan flow cytometry analysis (reference value: 1.87 %); assay type: functional
HCT-116 [7] = test: Induction of apoptosis in human HCT116 cells assessed as viable cells at 1 uM measured after 24 hrs by annexin-v-FITC/propidium iodide staining based FACScan flow cytometry analysis (reference value: 78.5 %); assay type: functional; conditions: HCT-116, 24 h, read-out: Activity
[8] = biological target: Serine/threonine-protein kinase mTOR (Homo sapiens, UniProt P42345); test: Inhibition of mTOR (unknown origin)
[9] = biological target: Phosphatidylinositol 4,5-bisphosphate 3-kinase catalytic subunit alpha isoform (Homo sapiens, UniProt P42336); test: Inhibition of PI3Kalpha (unknown origin) using diC8-PI(4,5)P2 as substrate incubated for 3 hrs in presence of ATP by fluorescence polarization assay
Sequence of Phosphatidylinositol 4,5-bisphosphate 3-kinase catalytic subunit alpha isoform (P42336 whole entry, canonical isoform): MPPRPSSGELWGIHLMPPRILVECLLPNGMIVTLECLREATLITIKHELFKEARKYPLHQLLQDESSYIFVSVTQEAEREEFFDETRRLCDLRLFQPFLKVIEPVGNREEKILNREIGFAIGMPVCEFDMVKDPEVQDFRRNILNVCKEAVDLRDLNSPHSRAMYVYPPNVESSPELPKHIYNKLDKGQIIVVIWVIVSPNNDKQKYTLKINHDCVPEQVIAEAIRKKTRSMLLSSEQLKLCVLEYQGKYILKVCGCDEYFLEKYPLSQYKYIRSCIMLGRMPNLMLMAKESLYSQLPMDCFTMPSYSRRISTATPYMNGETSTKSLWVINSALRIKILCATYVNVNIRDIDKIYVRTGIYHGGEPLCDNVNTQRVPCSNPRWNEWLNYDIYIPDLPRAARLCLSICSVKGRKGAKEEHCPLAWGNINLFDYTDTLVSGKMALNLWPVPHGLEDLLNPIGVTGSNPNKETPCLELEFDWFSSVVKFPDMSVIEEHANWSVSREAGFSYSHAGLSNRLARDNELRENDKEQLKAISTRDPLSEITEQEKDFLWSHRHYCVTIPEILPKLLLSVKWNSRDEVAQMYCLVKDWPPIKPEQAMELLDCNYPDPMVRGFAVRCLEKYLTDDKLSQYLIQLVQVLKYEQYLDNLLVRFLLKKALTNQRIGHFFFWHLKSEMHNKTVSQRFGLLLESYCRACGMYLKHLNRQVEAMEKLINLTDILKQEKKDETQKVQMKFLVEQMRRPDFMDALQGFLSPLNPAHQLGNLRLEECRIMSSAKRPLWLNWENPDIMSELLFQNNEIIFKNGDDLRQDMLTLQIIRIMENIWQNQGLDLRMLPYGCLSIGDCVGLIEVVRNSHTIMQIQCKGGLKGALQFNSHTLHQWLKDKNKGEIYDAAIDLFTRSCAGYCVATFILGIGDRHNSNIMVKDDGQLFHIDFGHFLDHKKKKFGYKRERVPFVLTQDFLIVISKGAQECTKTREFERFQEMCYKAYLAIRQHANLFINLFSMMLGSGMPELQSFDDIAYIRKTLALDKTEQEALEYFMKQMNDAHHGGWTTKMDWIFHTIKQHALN
How it was run: (§1)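 Fluorescence polarization competition assay, 10 μL reactions at pH 7: 2.5 mM MgCl₂, 5 mM HEPES, ATP, 10 mM DTT, 50 ng PI3K isoform, diC8-PI(4,5)P2 substrate. After 3 h at room temperature, reactions were chelator-quenched. Phosphoinositide binding protein and fluorophore-labelled tracer were added, then 1 h dark equilibration and polarization read.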

HCT-116 [10] = test: Cell cycle arrest in human HCT116 cells assessed as accumulation at S phase at 0.5 uM measured after 24 hrs by propidium iodide staining based flow cytometry analysis (reference value: 50.12 %); assay type: functional
HCT-116 [11] = test: Cell cycle arrest in human HCT116 cells assessed as accumulation at S phase at 0.25 uM measured after 24 hrs by propidium iodide staining based flow cytometry analysis (reference value: 50.12 %); assay type: functional
HCT-116 [12] = test: Cell cycle arrest in human HCT116 cells assessed as accumulation at G2 phase at 0.25 uM measured after 24 hrs by propidium iodide staining based flow cytometry analysis (reference value: 7.86 %); assay type: functional
HCT-116 [13] = test: Cell cycle arrest in human HCT116 cells assessed as accumulation at G2 phase at 0.5 uM measured after 24 hrs by propidium iodide staining based flow cytometry analysis (reference value: 7.86 %); assay type: functional
[14] = biological target: T1, Phosphatidylinositol 4,5-bisphosphate 3-kinase catalytic subunit delta isoform (Homo sapiens, UniProt O00329); test: Inhibition of PI3Kdelta (unknown origin) using diC8-PI(4,5)P2 as substrate incubated for 3 hrs in presence of ATP by fluorescence polarization assay; how it was run: as §1
T1 sequence (O00329 whole entry): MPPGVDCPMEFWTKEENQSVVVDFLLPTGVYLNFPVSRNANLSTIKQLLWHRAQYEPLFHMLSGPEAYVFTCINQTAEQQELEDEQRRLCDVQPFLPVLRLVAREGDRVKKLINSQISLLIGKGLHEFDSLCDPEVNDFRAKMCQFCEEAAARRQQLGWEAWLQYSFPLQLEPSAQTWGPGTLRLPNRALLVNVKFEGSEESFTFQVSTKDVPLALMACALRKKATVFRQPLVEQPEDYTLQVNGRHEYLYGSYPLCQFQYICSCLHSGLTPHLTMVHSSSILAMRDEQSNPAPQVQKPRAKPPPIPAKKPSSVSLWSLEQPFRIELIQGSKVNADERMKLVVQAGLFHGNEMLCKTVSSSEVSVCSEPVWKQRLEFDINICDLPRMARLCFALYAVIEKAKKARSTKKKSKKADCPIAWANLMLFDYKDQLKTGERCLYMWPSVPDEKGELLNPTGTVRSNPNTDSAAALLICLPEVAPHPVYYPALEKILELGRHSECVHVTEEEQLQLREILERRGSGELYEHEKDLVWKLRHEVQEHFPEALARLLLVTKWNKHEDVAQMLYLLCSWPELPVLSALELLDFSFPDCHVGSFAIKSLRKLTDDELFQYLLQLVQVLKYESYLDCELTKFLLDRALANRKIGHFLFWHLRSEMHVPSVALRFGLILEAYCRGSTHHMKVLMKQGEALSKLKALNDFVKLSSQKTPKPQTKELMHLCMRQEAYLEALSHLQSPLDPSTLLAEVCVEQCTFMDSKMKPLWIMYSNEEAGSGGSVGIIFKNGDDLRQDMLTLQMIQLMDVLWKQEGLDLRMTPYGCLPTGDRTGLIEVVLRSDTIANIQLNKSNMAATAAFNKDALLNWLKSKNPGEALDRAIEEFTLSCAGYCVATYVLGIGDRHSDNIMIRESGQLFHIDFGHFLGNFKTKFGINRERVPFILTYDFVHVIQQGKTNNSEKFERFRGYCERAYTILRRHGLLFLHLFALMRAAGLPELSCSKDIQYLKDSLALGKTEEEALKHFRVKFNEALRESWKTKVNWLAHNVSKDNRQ

HCT-116 [15] = test: Induction of apoptosis in human HCT116 cells assessed as late apoptotic cells at 0.25 uM measured after 24 hrs by annexin-v-FITC/propidium iodide staining based FACScan flow cytometry analysis (reference value: 9.61 %); assay type: functional

IC50 (HCT-116 [2]): 30 nM | IC50 [8]: 9380 nM | IC50 [9]: 9 nM | IC50 [14]: 120 nM
Structure (SMILES): O=c1oc2ccccc2c2nn(CN3CCN(S(=O)(=O)c4ccc(Cl)c([N+](=O)[O-])c4)CC3)cc12
Activity (HCT-116 [1]): 16.1% | Activity (HCT-116 [3]): 17.1% | Activity (HCT-116 [4]): 33.78% | Activity (HCT-116 [5]): 1.04% | Activity (HCT-116 [6]): 6.98% | viability at 1 µM (HCT-116 [7]): 36.6% | Activity (HCT-116 [10]): 39.53% | Activity (HCT-116 [11]): 42.4% | Activity (HCT-116 [12]): 10.73% | Activity (HCT-116 [13]): 9.52% | Activity (HCT-116 [15]): 21%
